Data set [1] can be described thus: Inhibition of HIV1 His6-tagged integrase/FLAG-tagged LEDGF/p75 protein-protein interaction expressed in Escherichia coli BL21(DE3) preincubated with integrase for 30 mins followed by LEDGF/p75 addition measured after 60 mins by AlphaScreen assay. In a few lines:
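His6-integrase (300 nM final) preincubated with compound […] for 30 min at 4 °C. FLAG-LEDGF/p75 (300 nM final) added for 60 min at 4 °C. Ni-chelate donor and anti-FLAG acceptor beads (20 µg/mL each) added for 1 h at 30 °C, then acceptor emission read.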
Background: In Alpha technology, singlet oxygen from a donor bead excites a nearby acceptor bead.

Data set [2] in a line: Inhibition of HIV1 recombinant GST/His-tagged integrase strand transfer activity expressed in Escherichia coli BL21(DE3) using 5'-end 32P labeled linear 21-mer substrate preincubated for 30 mins followed by substrate addition measured after 1 hr by PAGE analysis. Further details: species or system Human immunodeficiency virus 1. In a few lines: (§1)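 Recombinant wild-type integrase (200 nM final) preincubated with inhibitor in 50 mM NaCl, 1 mM HEPES pH 7.5, 10% glycerol, 7.5 mM MnCl2, 0.1 mg/mL BSA. Substrate: 21-mer top strand 5'-labelled with [γ-32P]ATP by T4 polynucleotide kinase, kinase heat-killed at 95 °C for 15 min, annealed to 1.5-fold molar excess bottom strand, and spin-column cleaned.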

Data set [3] in a line: Therapeutic Index, ratio of CC50 for human MT4 cells to EC50 for HIV1 3B infected in human MT4 cells. Type of data set: cell-based. Conditions: read-out: Ratio CC50/EC50.
Data set [4] in a line: Inhibition of HIV1 recombinant GST/His-tagged integrase 3'-processing activity expressed in Escherichia coli BL21(DE3) assessed as reduction in 19-mer product using 5'-end 32P labeled linear 21-mer substrate preincubated for 30 mins followed by substrate addition measured after 1 hr by PAGE analysis. Also on record: species or system Human immunodeficiency virus 1. The procedure, abridged:
as §1

A short description of data set [5]: Cytotoxicity against human MT4 cells assessed as reduction in cell viability after 72 hrs by MTT assay. Type of data set: toxicity, cell-based. For orientation: Tetrazolium dyes change colour on reduction, which living cells bring about.
Data set [6] deals with Human immunodeficiency virus 1. In words: Antiviral activity against HIV1 3B infected in human MT4 cells assessed as reduction in virus-induced cytopathic effect by MTT assay. Type of data set: functional, cell-based. The settings on record: Human immunodeficiency virus 1, 3B. In general terms: Cytopathic effects are the visible damage that an infection or toxin causes in cultured cells.

Data set [7] is described as follows: Therapeutic Index, ratio of CC50 for human C8166 cells to EC50 for HIV1 3B infected in human C8166 cells. It counts as cell-based. Conditions: read-out: Ratio CC50/EC50.
Data set [8] can be described thus: Cytotoxicity against human C8166 cells assessed as reduction in cell viability after 72 hrs by MTT assay. It counts as toxicity, cell-based.
Data set [9] relates to Human immunodeficiency virus 1. In words: Antiviral activity against HIV1 3B infected in human C8166 cells assessed as reduction in virus-induced cytopathic effect by MTT assay. It counts as functional, cell-based. Conditions: Human immunodeficiency virus 1, 3B.
Data set [10] in a line: Inhibition of HIV1 GST-tagged integrase and His6-tagged integrase mutant dimerization expressed in Escherichia coli BL21(DE3) after overnight incubation by AlphaScreen assay. Also on record: species or system Human immunodeficiency virus 1.

SMILES strings stand for the structures. Where only a bound is given, the exact number is not on record here.

The term IC50 denotes the concentration needed to halve the response being measured. In general, CC50 refers to the concentration that lowers cell viability or growth by half. Usually EC50 stands for the concentration that produces a half-maximal response.

`Nc1cccc(C(=O)NCc2ccco2)c1O`: the IC50 in data set [1] was 51 µM; in data set [2] it was more than 100 µM.
For `O=c1oc2cccnc2c(=O)n1Cc1ccc(F)cc1`, the selectivity ratio in [3] stood at 4.3. The IC50 in data set [4], in [1] and in data set [2] was more than 20 µM in each case. Besides, the CC50 at 72 h in data set [5] was determined as 311 µM. Also, in data set [6], the EC50 is 73.5 µM.
In the case of `O=C(Nc1ccc(F)cc1)c1ncccc1O`, in data set [7], the selectivity ratio was more than 45. For the same compound, the IC50 was more than 20 µM in data set [4], 8 µM in data set [1] and more than 20 µM in data set [2]. Also, the CC50 at 72 h in data set [8] was more than 860 µM. Besides, the EC50 in [9] was determined as 19.4 µM.
For `O=C(NCc1ccco1)c1cccnc1O`, the IC50 in data set [1] is more than 100 µM.
On to `O=C(NCc1cccs1)c1ncccc1O`, for which the selectivity ratio in data set [7] worked out at 2.9. In addition, the IC50 was more than 20 µM in data set [4], 8 µM in data set [10], 7.5 µM in data set [1] and more than 20 µM in data set [2]. The CC50 at 72 h in data set [8] worked out at 218 µM. Also, in data set [9], the EC50 was found to be 75.6 µM.
Turning to `COc1cccnc1C(=O)NCc1ccc(F)cc1`, the IC50 in [4], in data set [1] and in [2] was more than 20 µM each time.
With `COc1cc(CNC(=O)c2ncccc2O)cc(OC)c1OC`, in [7], the selectivity ratio is more than 9. For the same compound, the IC50 was more than 20 µM in data set [4], 9.8 µM in data set [10], 2.5 µM in data set [1] and more than 20 µM in [2]. For the same compound, in data set [8], the CC50 at 72 h was more than 500 µM. Besides, the EC50 in [9] amounted to 58.7 µM.
As to `O=C(NCc1ccc(F)cc1)c1ccccn1`, the half-inhibitory concentration (IC50) in [4], in data set [1] and in data set [2] was more than 20 µM each time.
Take `CC(C)CN(Cc1ccc(F)cc1)C(=O)c1ncccc1O`: the selectivity ratio in [3] was less than 1. Moreover, the IC50 in data set [4], in [1] and in [2] was more than 20 µM in each case. Also, in [5], the CC50 at 72 h turned out to be 247 µM. The EC50 in data set [6] is 270 µM.
For the compound `O=C(NCc1ccc2[nH]ccc2c1)c1ncccc1O`, the selectivity ratio in data set [7] stood at 2. Also, the concentration for half-maximal inhibition (IC50) in data set [4] was more than 20 µM; in data set [10] it was 8 µM; in [1] it was 4.6 µM; in data set [2] it was more than 20 µM. Moreover, the CC50 at 72 h in data set [8] was 138 µM. Moreover, the EC50 in [9] was found to be 70 µM.
As for `O=C(NCc1ccc(F)cc1)c1cccc(O)n1`, the IC50 in data set [4], in data set [1] and in data set [2] was more than 20 µM throughout.
In the case of `C=C(C)CN(Cc1ccc(F)cc1)C(=O)c1ncccc1O`, the selectivity ratio in data set [3] was less than 1. Further, the IC50 in data set [4], in data set [1] and in [2] was more than 20 µM throughout. The 50% cytotoxic concentration (CC50) at 72 h in [5] is 272 µM. Besides, in data set [6], the EC50 turned out to be 279 µM.
With `O=C(NCc1ccc(F)cc1)c1cc(O)ccn1`, the half-maximal inhibitory concentration (IC50) in [4], in [1] and in data set [2] was more than 20 µM in each case.
As for `CCCCNC(=O)c1ncccc1O`, the half-inhibitory concentration (IC50) in data set [4], in data set [1] and in data set [2] was more than 20 µM in each case. Besides, the CC50 at 72 h in [8] was more than 1000 µM. Besides, the EC50 in data set [9] was more than 500 µM.
Take `O=c1oc2cccnc2c(=O)n1Cc1cccs1`: the selectivity ratio in data set [3] came to 5.2. Besides, the half-inhibitory concentration (IC50) in [4], in [1] and in [2] was more than 20 µM throughout. In addition, in data set [5], the CC50 at 72 h worked out at 363 µM. The EC50 in [6] came out at 69.9 µM.
For `O=C(NCc1ccc(F)c(Cl)c1)c1ncccc1O`, the selectivity ratio in data set [7] worked out at 16. In addition, the IC50 is more than 20 µM in data set [4], 4.2 µM in data set [1] and more than 20 µM in [2]. Besides, the cytotoxic concentration (CC50) at 72 h in data set [8] turned out to be 310 µM. Moreover, the EC50 in data set [9] came to 19.2 µM.
`O=C(NCc1ccc(F)cc1)c1ncccc1F`: the IC50 in data set [4], in [1] and in data set [2] was more than 20 µM in each case.
As for `O=C(NCc1ccc(F)cc1)c1ncccc1O`, the selectivity ratio in [7] was 1.5. In addition, the half-inhibitory concentration (IC50) is more than 20 µM in data set [4], 6.1 µM in [10], 8.6 µM in data set [1] and more than 20 µM in data set [2]. The CC50 at 72 h in data set [8] was 114 µM. Further, in data set [9], the EC50 was found to be 77.6 µM.
In the case of `CC(C)CCN(Cc1ccc(F)cc1)C(=O)c1ncccc1O`, the selectivity ratio in data set [3] was 3.9. Besides, the IC50 in [4], in data set [1] and in data set [2] was more than 20 µM in each case. The CC50 at 72 h in [5] was 268 µM. Further, in [6], the EC50 was determined as 68.6 µM.
As to `O=C(NCC1CCCCC1)c1ncccc1O`, the selectivity ratio in data set [7] was 2.1. Moreover, the IC50 in [4] was more than 20 µM; in data set [1] it was 19 µM; in data set [2], more than 20 µM. In [8], the CC50 at 72 h turned out to be 137 µM. Moreover, in [9], the EC50 is 66.2 µM.
Take `O=C(NCc1ccco1)c1ncccc1O`: the selectivity ratio in data set [7] was 2.1. For the same compound, the IC50 in data set [4] was more than 20 µM; in data set [10], 10 µM; in [1] it was 2.4 µM; in [2], more than 20 µM. In addition, the CC50 at 72 h in data set [8] amounted to 575 µM. The EC50 in data set [9] came to 269 µM.
On to `O=C(NCc1ccc([N+](=O)[O-])cc1)c1ncccc1O`, for which the selectivity ratio in data set [7] stood at 4.8. Also, the figures for the IC50 in data set [4], in [1] and in data set [2] were more than 20 µM, 4 µM and more than 20 µM, respectively. Also, in [8], the CC50 at 72 h was 127 µM. Besides, in [9], the EC50 turned out to be 26.4 µM.
Regarding `CCCCN(Cc1ccc(F)cc1)C(=O)c1ncccc1O`, the half-maximal inhibitory concentration (IC50) in [4] was more than 20 µM; in data set [10], 14 µM; in [1] it was 12 µM; in data set [2] it was more than 20 µM. Also, in data set [5], the CC50 at 72 h was more than 660 µM. The EC50 in data set [6] is more than 330 µM.
Take `Nc1ccc(CNC(=O)c2ncccc2O)cc1`: in data set [7], the selectivity ratio was more than 2.3. Moreover, the IC50 in data set [4] is more than 20 µM; in data set [10], 4 µM; in data set [1] it was 1.7 µM; in [2], more than 20 µM. Also, in [8], the 50% cytotoxic concentration (CC50) at 72 h is more than 596 µM. Further, in data set [9], the EC50 turned out to be 260 µM.
`O=C(NCc1ccc(C(F)(F)F)cc1)c1ncccc1O`: the selectivity ratio in [7] is less than 1. For the same compound, the IC50 in data set [4], in [1] and in data set [2] was more than 20 µM in each case. Also, in [8], the CC50 at 72 h was 31.4 µM. Moreover, in [9], the EC50 was determined as 43.2 µM.
Turning to `O=C(NCc1cccc2ccccc12)c1ncccc1O`, in [7], the selectivity ratio is 1.5. The concentration for half-maximal inhibition (IC50) in [4], in [1] and in data set [2] was more than 20 µM each time. In [8], the CC50 at 72 h was 88.8 µM. Moreover, the EC50 in data set [9] was 58.2 µM.
As for `O=C(NCc1ccc(F)cc1)c1ccc(O)cn1`, the IC50 in data set [4], in [1] and in [2] was more than 20 µM each time.
For the compound `O=C(NCc1ccc(F)cc1)c1nc(N2CCCCS2(=O)=O)c2cccnc2c1O`, in data set [7], the selectivity ratio turned out to be 52800. Also, the IC50 in data set [4] came out at 0.0054 µM; in data set [2], 0.0008 µM. Besides, the CC50 at 72 h in [8] was 123 µM. In addition, the EC50 in data set [9] worked out at 0.00233 µM.
